Source: ChEMBL document CHEMBL4842395, “Design and Synthesis of Oleanolic Acid Trimers to Enhance Inhibition of Influenza Virus Entry” (ACS Med Chem Lett, 2021)
pIC50: −log10 of the molar value. Calls of active or inactive are those of the source. The calls are words filed in the database; no cut-off is given here.

Assays:
[1] = Selectivity ratio of CC50 for MDCK cells to IC50 for Influenza A virus A/WSN/33(H1N1) infected in MDCK cells; assay type: toxicity, cell-based; conditions: dog, read-out: Ratio CC50/IC50
Procedure, shortened: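 Selectivity index calculated as CC50 (uninfected MDCK cells, CellTiter-Glo) divided by IC50 (inhibition of A/WSN/33 H1N1-induced CPE in MDCK cells).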

[2] = biological target: Hemagglutinin (Influenza A virus (A/Puerto Rico/8/1934(H1N1))) (UniProt P03452); assay: Inhibition of hemagglutinin in compound-pretreated Influenza A virus (A/WSN/1933(H1N1)) infected in chicken RBC assessed as reduction in virus-induced agglutination measured after 25 mins; assay type: cell-based; conditions: Erythrocyte
Chain of Hemagglutinin (Influenza A virus (A/Puerto Rico/8/1934(H1N1))) (P03452 whole entry): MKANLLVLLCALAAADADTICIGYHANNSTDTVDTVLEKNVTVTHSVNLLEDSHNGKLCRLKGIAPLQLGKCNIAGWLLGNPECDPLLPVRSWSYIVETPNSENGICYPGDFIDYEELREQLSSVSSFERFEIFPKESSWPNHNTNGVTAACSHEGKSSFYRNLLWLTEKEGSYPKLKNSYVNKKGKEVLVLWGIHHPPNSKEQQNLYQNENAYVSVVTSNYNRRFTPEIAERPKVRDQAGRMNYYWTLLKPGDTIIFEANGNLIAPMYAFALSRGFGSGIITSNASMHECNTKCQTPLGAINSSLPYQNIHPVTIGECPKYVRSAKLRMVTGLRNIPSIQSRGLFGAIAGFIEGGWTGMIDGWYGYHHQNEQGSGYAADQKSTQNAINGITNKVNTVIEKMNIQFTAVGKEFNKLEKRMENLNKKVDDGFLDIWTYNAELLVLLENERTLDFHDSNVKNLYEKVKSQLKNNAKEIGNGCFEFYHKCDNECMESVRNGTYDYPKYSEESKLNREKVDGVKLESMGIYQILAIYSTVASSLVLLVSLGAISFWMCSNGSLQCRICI
Procedure, shortened: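 Hemagglutination inhibition: virus pretreated with compound, then chicken erythrocytes added and incubated a further 25 min at room temperature. Anti-HA antibody served as the positive control.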

Influenza B virus = assay: Antiviral activity against Influenza B virus (B/Sichuan/531/2018(Victoria)) infected in cells assessed as reduction in infected cells; assay type: functional, organism-based
[3] = Cytotoxicity against MDCK cells assessed as reduction in cell viability by CellTiter-Glo assay; assay type: cell-based, Canis lupus familiaris; conditions: dog
Procedure, shortened: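 Viability of normal, uninfected MDCK cells measured by CellTiter-Glo. Medium containing 1% DMSO was the negative control. CC50 is the concentration that reduces viability by 50%.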

[4] = Selectivity index, ratio of CC50 for MDCK cells to IC50 for antiviral activity against Influenza A virus (A/Hong Kong/4801/2014 (H3N2)); assay type: toxicity; conditions: dog, read-out: Ratio CC50/IC50
Influenza A virus [5] = assay: Antiviral activity against Influenza A virus (A/Hong Kong/4801/2014 (H3N2)) infected in cells assessed as reduction in infected cells; assay type: functional, organism-based
Influenza A virus [6] = assay: Antiviral activity against Influenza A virus (A/WSN/1933(H1N1)) infected in MDCK cells assessed as s reduction in virus-induced cytopathic effect after 40 hrs incubation by CellTiter-Glo assay; assay type: functional, organism-based
Procedure, shortened: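 CPE-based dose–response in MDCK cells infected with A/WSN/33 (H1N1), using the CellTiter-Glo viability read-out. Medium with 1% DMSO was the negative control and oseltamivir phosphate the positive control. IC50 is the concentration giving 50% inhibition of virus-induced CPE. Means of duplicate samples from three independent experiments.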

Influenza A virus [7] = assay: Antiviral activity against Influenza A virus (A/WSN/1933(H1N1)) infected in MDCK cells assessed as inhibition of virus-induced cytopathic effect at 100 uM measured after 40 hrs incubation by inverted microscpic imaging analysis; assay type: functional
Procedure, shortened: (§1)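 MDCK cells infected with influenza A/WSN/33 (H1N1), with compounds at 100 μM. Viral CPE judged by direct microscopic observation. DMSO served as the negative control and oseltamivir phosphate as the positive control. Triplicate experiments, with standard deviations.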

Influenza A virus [8] = assay: Antiviral activity against Influenza A virus (A/WSN/1933(H1N1)) infected in MDCK cells assessed as reduction in virus-induced cytopathic effect at 100 uM measured after 40 hrs incubation by inverted microscpic imaging analysis; assay type: functional, organism-based; procedure, shortened: as §1
[9] = Selectivity index, ratio of CC50 for MDCK cells to IC50 for antiviral activity against Influenza A virus (B/Sichuan/531/2018(Victoria)); assay type: toxicity; conditions: dog, read-out: Ratio CC50/IC50

Compound | selectivity ratio [1] | inhibition [2] | pIC50 (Influenza B virus) | CC50 [3] [µM] | selectivity ratio [4] | pIC50 (Influenza A virus [5]) | pIC50 (Influenza A virus [6]) | inhibition at 100 µM (Influenza A virus [7]) [%] | Activity (Influenza A virus [8]) | selectivity ratio [9]
CC1(C)CC[C@]2(C(=O)NCCCc3cn(CC(CO)(Cn4cc(CCCNC(=O)[C@]56CCC(C)(C)C[C@H]5C5=CC[C@@H]7[C@@]8(C)CC[C@H](O)C(C)(C)[C@@H]8CC[C@@]7(C)[C@]5(C)CC6)nn4)Cn4cc(CCCNC(=O)[C@]56CCC(C)(C)C[C@H]5C5=CC[C@@H]7[C@@]8(C)CC[C@H](O)C(C)(C)[C@@H]8CC[C@@]7(C)[C@]5(C)CC6)nn4)nn3)CC[C@]3(C)C(=CC[C@@H]4[C@@]5(C)CC[C@H](O)C(C)(C)[C@@H]5CC[C@]43C)[C@@H]2C1 | > 323 | Active | 4.42 | > 100 | > 58.5 | 5.77 | 6.51 | > 80 | Active | > 2.66
CC1(C)CC[C@]2(C(=O)NCCOCCOCCOCCn3cc(OCc4cc(COc5cn(CCOCCOCCOCCNC(=O)[C@]67CCC(C)(C)C[C@H]6C6=CC[C@@H]8[C@@]9(C)CC[C@H](O)C(C)(C)[C@@H]9CC[C@@]8(C)[C@]6(C)CC7)nn5)cc(COc5cn(CCOCCOCCOCCNC(=O)[C@]67CCC(C)(C)C[C@H]6C6=CC[C@@H]8[C@@]9(C)CC[C@H](O)C(C)(C)[C@@H]9CC[C@@]8(C)[C@]6(C)CC7)nn5)c4)nn3)CC[C@]3(C)C(=CC[C@@H]4[C@@]5(C)CC[C@H](O)C(C)(C)[C@@H]5CC[C@]43C)[C@@H]2C1 | > 10.2 | – | – | > 100 | – | – | 5.01 | > 80 | – | –
CC1(C)CC[C@]2(C(=O)NCc3cn(Cc4cc(Cn5cc(CNC(=O)[C@]67CCC(C)(C)C[C@H]6C6=CC[C@@H]8[C@@]9(C)CC[C@H](O)C(C)(C)[C@@H]9CC[C@@]8(C)[C@]6(C)CC7)nn5)cc(Cn5cc(CNC(=O)[C@]67CCC(C)(C)C[C@H]6C6=CC[C@@H]8[C@@]9(C)CC[C@H](O)C(C)(C)[C@@H]9CC[C@@]8(C)[C@]6(C)CC7)nn5)c4)nn3)CC[C@]3(C)C(=CC[C@@H]4[C@@]5(C)CC[C@H](O)C(C)(C)[C@@H]5CC[C@]43C)[C@@H]2C1 | > 14.6 | – | – | > 100 | – | – | 5.16 | > 80 | – | –
CC1(C)CC[C@]2(C(=O)NCCOCCn3cc(OCc4cc(COc5cn(CCOCCNC(=O)[C@]67CCC(C)(C)C[C@H]6C6=CC[C@@H]8[C@@]9(C)CC[C@H](O)C(C)(C)[C@@H]9CC[C@@]8(C)[C@]6(C)CC7)nn5)cc(COc5cn(CCOCCNC(=O)[C@]67CCC(C)(C)C[C@H]6C6=CC[C@@H]8[C@@]9(C)CC[C@H](O)C(C)(C)[C@@H]9CC[C@@]8(C)[C@]6(C)CC7)nn5)c4)nn3)CC[C@]3(C)C(=CC[C@@H]4[C@@]5(C)CC[C@H](O)C(C)(C)[C@@H]5CC[C@]43C)[C@@H]2C1 | > 5.98 | – | – | > 100 | – | – | 4.78 | > 80 | – | –
CCOC(=O)C1=C[C@@H](OC(CC)CC)[C@H](NC(C)=O)[C@@H](N)C1 [OSELTAMIVIR PHOSPHATE] | > 55 | – | < 4.00 | > 100 | – | < 4.00 | 5.74 | > 80 | – | –
CC1(C)CC[C@]2(C(=O)NCCc3cn(CC(CO)(Cn4cc(CCNC(=O)[C@]56CCC(C)(C)C[C@H]5C5=CC[C@@H]7[C@@]8(C)CC[C@H](O)C(C)(C)[C@@H]8CC[C@@]7(C)[C@]5(C)CC6)nn4)Cn4cc(CCNC(=O)[C@]56CCC(C)(C)C[C@H]5C5=CC[C@@H]7[C@@]8(C)CC[C@H](O)C(C)(C)[C@@H]8CC[C@@]7(C)[C@]5(C)CC6)nn4)nn3)CC[C@]3(C)C(=CC[C@@H]4[C@@]5(C)CC[C@H](O)C(C)(C)[C@@H]5CC[C@]43C)[C@@H]2C1 | > 34.8 | – | – | > 100 | – | – | 5.54 | > 80 | – | –
CC1(C)CC[C@]2(C(=O)NCCCCCc3cn(CC(CO)(Cn4cc(CCCCCNC(=O)[C@]56CCC(C)(C)C[C@H]5C5=CC[C@@H]7[C@@]8(C)CC[C@H](O)C(C)(C)[C@@H]8CC[C@@]7(C)[C@]5(C)CC6)nn4)Cn4cc(CCCCCNC(=O)[C@]56CCC(C)(C)C[C@H]5C5=CC[C@@H]7[C@@]8(C)CC[C@H](O)C(C)(C)[C@@H]8CC[C@@]7(C)[C@]5(C)CC6)nn4)nn3)CC[C@]3(C)C(=CC[C@@H]4[C@@]5(C)CC[C@H](O)C(C)(C)[C@@H]5CC[C@]43C)[C@@H]2C1 | > 175 | – | < 4.00 | > 100 | > 83.3 | 5.92 | 6.24 | > 80 | – | –
CC1(C)CC[C@]2(C(=O)NCCCCCc3cn(Cc4cc(Cn5cc(CCCCCNC(=O)[C@]67CCC(C)(C)C[C@H]6C6=CC[C@@H]8[C@@]9(C)CC[C@H](O)C(C)(C)[C@@H]9CC[C@@]8(C)[C@]6(C)CC7)nn5)cc(Cn5cc(CCCCCNC(=O)[C@]67CCC(C)(C)C[C@H]6C6=CC[C@@H]8[C@@]9(C)CC[C@H](O)C(C)(C)[C@@H]9CC[C@@]8(C)[C@]6(C)CC7)nn5)c4)nn3)CC[C@]3(C)C(=CC[C@@H]4[C@@]5(C)CC[C@H](O)C(C)(C)[C@@H]5CC[C@]43C)[C@@H]2C1 | – | – | – | > 100 | – | – | – | > 80 | – | –
CC1(C)CC[C@]2(C(=O)NCCCc3cn(Cc4cc(Cn5cc(CCCNC(=O)[C@]67CCC(C)(C)C[C@H]6C6=CC[C@@H]8[C@@]9(C)CC[C@H](O)C(C)(C)[C@@H]9CC[C@@]8(C)[C@]6(C)CC7)nn5)cc(Cn5cc(CCCNC(=O)[C@]67CCC(C)(C)C[C@H]6C6=CC[C@@H]8[C@@]9(C)CC[C@H](O)C(C)(C)[C@@H]9CC[C@@]8(C)[C@]6(C)CC7)nn5)c4)nn3)CC[C@]3(C)C(=CC[C@@H]4[C@@]5(C)CC[C@H](O)C(C)(C)[C@@H]5CC[C@]43C)[C@@H]2C1 | > 263 | – | 4.55 | > 100 | > 37.5 | 5.57 | 6.42 | > 80 | – | > 3.53
CC1(C)CC[C@]2(C(=O)O)CC[C@]3(C)C(=CC[C@@H]4[C@@]5(C)CC[C@H](O)C(C)(C)[C@@H]5CC[C@]43C)[C@@H]2C1 [OLEANOLIC_ACID] | > 1.38 | – | – | > 100 | – | – | 4.14 | > 80 | – | –
CC1(C)CC[C@]2(C(=O)NCCc3cn(Cc4cc(Cn5cc(CCNC(=O)[C@]67CCC(C)(C)C[C@H]6C6=CC[C@@H]8[C@@]9(C)CC[C@H](O)C(C)(C)[C@@H]9CC[C@@]8(C)[C@]6(C)CC7)nn5)cc(Cn5cc(CCNC(=O)[C@]67CCC(C)(C)C[C@H]6C6=CC[C@@H]8[C@@]9(C)CC[C@H](O)C(C)(C)[C@@H]9CC[C@@]8(C)[C@]6(C)CC7)nn5)c4)nn3)CC[C@]3(C)C(=CC[C@@H]4[C@@]5(C)CC[C@H](O)C(C)(C)[C@@H]5CC[C@]43C)[C@@H]2C1 | > 3.17 | – | – | > 100 | – | – | 4.50 | > 80 | – | –
CC1(C)CC[C@]2(C(=O)NCCCCc3cn(CC(CO)(Cn4cc(CCCCNC(=O)[C@]56CCC(C)(C)C[C@H]5C5=CC[C@@H]7[C@@]8(C)CC[C@H](O)C(C)(C)[C@@H]8CC[C@@]7(C)[C@]5(C)CC6)nn4)Cn4cc(CCCCNC(=O)[C@]56CCC(C)(C)C[C@H]5C5=CC[C@@H]7[C@@]8(C)CC[C@H](O)C(C)(C)[C@@H]8CC[C@@]7(C)[C@]5(C)CC6)nn4)nn3)CC[C@]3(C)C(=CC[C@@H]4[C@@]5(C)CC[C@H](O)C(C)(C)[C@@H]5CC[C@]43C)[C@@H]2C1 | > 3.99 | – | – | > 100 | – | – | 4.60 | > 80 | – | –
CC1(C)CC[C@]2(C(=O)NCc3cn(CC(CO)(Cn4cc(CNC(=O)[C@]56CCC(C)(C)C[C@H]5C5=CC[C@@H]7[C@@]8(C)CC[C@H](O)C(C)(C)[C@@H]8CC[C@@]7(C)[C@]5(C)CC6)nn4)Cn4cc(CNC(=O)[C@]56CCC(C)(C)C[C@H]5C5=CC[C@@H]7[C@@]8(C)CC[C@H](O)C(C)(C)[C@@H]8CC[C@@]7(C)[C@]5(C)CC6)nn4)nn3)CC[C@]3(C)C(=CC[C@@H]4[C@@]5(C)CC[C@H](O)C(C)(C)[C@@H]5CC[C@]43C)[C@@H]2C1 | > 21.3 | – | – | > 100 | – | – | 5.33 | > 80 | – | –
